Screening data deposited in PubChem by several laboratories.
NPY-Y2 antag = NPY-Y2 receptor antagonists, primary screen, cell-based. NPY-Y2 expressing cells, antagonist mode. inhibition, % at 2.7 µM. 140,000 tested, 0.99% active. AID 793, 2007; in the data active = inhibition above about 17%;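 also: 0% = vehicle with agonist challenge and 100% = reference antagonist with challenge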
NPY2 pot ag = NPY-Y2 potentiators or agonists, primary screen, cell-based. 220,000 tested, 0.45% active. cells expressing NPY-Y2, potentiator/agonist read-out. Neuropeptide Y receptor type 2 (Homo sapiens), P49146. AID 1359, 2008. activation, % at 3.6 µM; in the data active = activation above about 27%;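 also: cells stimulated with NPY near EC25 plus isoproterenol at EC100; 0% = vehicle plus submaximal agonist and 100% = vehicle plus saturating agonist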
NPY Y1 blocker = NPY-Y1 receptor antagonists, primary screen, cell-based; Neuropeptide Y receptor type 1 (Homo sapiens), P25929; HEK293-CNG Y1 cells, membrane potential fluorescence; NPY at EC95, then isoproterenol; inhibition, % at 3.6 µM; 200,000 tested, 1% active; AID 1040, 2008;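 active = inhibition above the campaign mean inhibition of all tested compounds plus 3 SD, cut at about 20% in these data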;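 also: 0% = DMSO wells given NPY plus isoproterenol and 100% = isoproterenol alone without NPY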
Target sequence (P25929 whole entry, looked up): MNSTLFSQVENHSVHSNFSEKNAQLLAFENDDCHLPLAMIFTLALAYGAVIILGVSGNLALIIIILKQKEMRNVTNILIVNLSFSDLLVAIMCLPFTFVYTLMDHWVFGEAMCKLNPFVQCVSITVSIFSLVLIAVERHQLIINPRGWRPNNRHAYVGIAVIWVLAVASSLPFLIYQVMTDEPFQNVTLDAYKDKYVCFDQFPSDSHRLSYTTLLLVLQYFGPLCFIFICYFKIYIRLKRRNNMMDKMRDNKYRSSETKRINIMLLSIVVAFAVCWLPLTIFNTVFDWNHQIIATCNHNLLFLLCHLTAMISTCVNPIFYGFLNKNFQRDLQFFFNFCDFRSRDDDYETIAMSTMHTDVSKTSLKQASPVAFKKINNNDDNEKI
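Assay system: HEK293 cells with Y1 receptor plus CNG channel | Probe or stimulus: NPY (25 nM), isoproterenol (1 µM), Ro 20-1724 (25 µM) | Timing: Compound incubation 1 h at room temperature, readout 45 min post-stimulation | Measured by: Membrane-potential fluorescent dye readout | Benchmarks: High control isoproterenol alone, low control NPY with isoproterenol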
EP2 mod = EP2 receptor modulators, cAMP readout, primary screen, cell-based, HTRF cAMP, PGE2 stimulation. Prostaglandin E2 receptor EP2 subtype (Homo sapiens), P43116. EP2-expressing cells, cAMP HTRF FRET, PGE2 co-stimulation. induction, % at 25 µM. 260,000 tested, 0.83% active. AID 940, 2007;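 active = compounds whose cAMP rise, as percent of the full-agonist control response, exceeds 60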;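 also: rat C6 glioma line stably carrying human EP2 under a CMV promoter; the protocol text gives 20 µM as final concentration; 100% = response of wells given 1 µM PGE2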
Target sequence (P43116 whole entry, looked up): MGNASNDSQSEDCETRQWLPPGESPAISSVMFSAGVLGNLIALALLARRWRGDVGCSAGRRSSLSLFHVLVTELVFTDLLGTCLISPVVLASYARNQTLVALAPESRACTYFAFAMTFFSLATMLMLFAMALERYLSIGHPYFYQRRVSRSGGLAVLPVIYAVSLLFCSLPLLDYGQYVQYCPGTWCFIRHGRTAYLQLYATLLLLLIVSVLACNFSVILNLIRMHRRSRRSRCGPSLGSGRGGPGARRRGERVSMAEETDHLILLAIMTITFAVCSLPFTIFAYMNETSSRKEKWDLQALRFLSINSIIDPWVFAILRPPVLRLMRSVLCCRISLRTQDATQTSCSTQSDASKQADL
NPY-Y1 PAM-ag = NPY-Y1 receptor potentiators or agonists, primary screen, cell-based; Neuropeptide Y receptor type 1 (Homo sapiens), P25929; NPY-Y1 expressing cells, potentiator/agonist activation; activation, % at 3.6 µM; AID 1304, 2008; 220,000 tested, 0.37% active; in the data active = activation above about 33%, passing the limit was not always enough;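 also: cells stimulated with NPY at EC10 then isoproterenol at EC100; 0% = low agonist plus stimulus and 100% = saturating agonist plus stimulus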
PGE2 EP2 inh = human EP2 receptor antagonists, primary screen, TR-FRET cAMP, C6 glioma cells. Prostaglandin E2 receptor EP2 subtype (Homo sapiens), P43116. C6 glioma cells expressing human EP2; cells stimulated with saturating PGE2. inhibition, % at 25 µM. 260,000 tested, 0.52% active;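 active = percent inhibition above 40 after rounding to a whole number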;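 also: rat C6 glioma host cells with rolipram phosphodiesterase inhibitor present; the protocol text gives 20 µM as final concentration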
Active calls of the source: *; . = no result given. Compounds with a hit are over-represented: about 2.8% of the library has one in this group of screens.

SMILES | NPY-Y2 antag | NPY2 pot ag | NPY Y1 blocker | EP2 mod | NPY-Y1 PAM-ag | PGE2 EP2 inh
Cn1ccnc1C1(O)CC2CCC(C1)N2C(=O)c1ccc2c(c1)OCO2 (centres undefined) | . | . | . | 1.1 | . | .
CN(C)c1ncc(S(=O)(=O)c2ccccc2)c(-c2ccc(Cl)cc2Cl)n1 | 6.5 | 12.0 | 4.2 | 64.6* | -4.2 | .
O=C(CSc1nnc(-c2ccccn2)n1Cc1ccco1)c1ccccc1 | 3.5 | -1.8 | -0.3 | 20.1 | -3.2 | 5.8
COc1ccc(OCc2nc(C#N)c(N3CCN(c4ccc(OC)cc4)CC3)o2)cc1 | 25.4* | -18.5 | 37.1* | -76.1 | -22.9 | 9.6
Cc1ccc(S(=O)(=O)c2c(C)cc(C)nc2N2CCCC2)cc1 | . | 0.5 | -4.7 | 53.4 | 6.9 | 5.5
COc1ccc(-n2c(CSc3nc(C)cc(C)n3)nnc2SCC(=O)O)cc1 | . | . | . | -27.6 | . | 3.3
O=C(c1ccc(=O)[nH]c1)N(Cc1ccco1)C1(C(=O)NC2CCCC2)CCCCC1 | 0.0 | 1.0 | 2.4 | 4.7 | 4.6 | .
CCN(CC)C(=O)c1c(-c2ccccc2)oc2ccc(OC)cc12 | 5.5 | -5.8 | 6.1 | 64.1* | -8.7 | 9.9
CC(C(=O)Nc1ccc(OCc2ccccc2)cc1)N1CCCC1 (centres undefined) | . | -2.0 | 1.6 | -62.3 | 2.7 | 5.3
CCC(=O)N1c2ccc(-c3csc(NC(=O)c4ccccc4Cl)n3)cc2CC1C (centres undefined) | . | . | . | 26.6 | . | 94.1*
CCc1ccc2[nH]c(=O)c(CN(Cc3ccc(F)cc3)C(c3nnnn3C(C)(C)C)C(C)C)cc2c1 (centres undefined) | . | . | . | 44.4 | . | 11.7
COc1cc(C2=Nc3ccc(Br)cc3C(c3ccccc3)N2CC(=O)NN)cc(OC)c1OC (centres undefined) | . | 12.9 | . | 0.9 | 9.2 | 5.1
CC(C)NCC(O)Cn1c2c(c3ccccc31)CCc1c-2cnn1-c1ccccc1 (centres undefined) | 1.0 | 43.0* | -6.0 | -30.0 | 49.9* | 20.7
COc1ccc(CNn2c(-c3cccs3)nc3ccccc3c2=O)cc1OC | . | -16.6 | 4.1 | 23.4 | -12.2 | 9.2
O=C(c1cccc(C(F)(F)F)c1)C1CCCN(Cc2cccn2-c2ncccn2)C1 (centres undefined) | . | -47.5 | 33.2* | -26.0 | -27.7 | 1.5
COc1ccc2[nH]c3c(=S)nc[nH]c3c2c1 | . | 0.5 | 6.2 | 62.0* | -6.4 | 11.7
CCCNC(=O)C1CCN(S(=O)(=O)c2cccs2)CC1 | . | 10.0 | 0.3 | 22.2 | 21.3 | 2.1
O=C(O)CNC(=S)N(Cc1ccccc1)Cc1cccs1 | . | -0.5 | 8.4 | -9.6 | -2.7 | 9.9
NC(=O)NC(=O)CSc1nc2sc(-c3ccccc3)cc2c(=O)n1-c1ccccc1 | . | 3.4 | -3.6 | 64.5* | 6.6 | 3.4
COc1cccc(C(=O)NC(c2ccccc2)C2CCCC2)c1 (centres undefined) | . | -9.0 | 21.8* | 3.2 | 7.4 | 11.2
CCN(CC(=O)NC(C)C)Cc1nc2c(Br)cc(Br)cc2c(=O)[nH]1 | . | -8.4 | . | 65.2* | 6.3 | 13.1
CSc1nc(-c2ccccc2)nc2c1COC(C)(C)C2 | 1.8 | -24.7 | 2.2 | 64.5* | 9.2 | 11.8
N#Cc1cc2c(nc1SCc1ccccc1)CCC2 | 2.9 | 3.8 | -4.3 | 39.6 | 1.6 | 42.2*
Cc1ccc(SCCC(=O)OCC(=O)Nc2ccc(S(N)(=O)=O)cc2)cc1 | . | -16.5 | . | -28.4 | -42.7 | 2.7
Cc1cc2cc(CN(C3CCCCC3)C(c3nnnn3C3CCCCC3)C(C)C)c(=O)[nH]c2cc1C (centres undefined) | . | . | . | -20.4 | . | 8.3
SMILES | NPY-Y2 antag | NPY2 pot ag | NPY Y1 blocker | EP2 mod | NPY-Y1 PAM-ag | PGE2 EP2 inh
COC(=O)c1ccc(C2C(Oc3ccc(OC)cc3)C(=O)N2CCc2ccc(OC)c(OC)c2)cc1 (centres undefined) | 3.1 | 3.5 | 10.5 | 6.7 | -14.7 | 5.5
O[C@@H](c1cc(-c2ccccc2)nc2c1ccc1ccccc12)[C@@H]1CCCCN1 | . | . | . | -11.4 | . | 84.3*
COc1ccc(CNC(=O)COC(=O)CCc2nc3ccccc3c(=O)[nH]2)cc1 | . | 5.1 | 3.6 | 21.3 | -1.5 | 12.6
COC(=O)[C@@H](NC(=O)O[C@@H]1C(=O)c2ccc(OC)cc2O[C@H]1c1cccc(C(F)(F)F)c1)C(C)C | -1.3 | 4.7 | 4.2 | 61.6* | -32.5 | .
CC1=C(C(=O)NCCN2CCN(C)CC2)C2(CCC(C)CC2)OC1=O (centres undefined) | -1.8 | 47.5* | -0.1 | -13.0 | -7.7 | 5.0
Cc1[nH]c2ccc(O)cc2c1C(=O)O | . | . | . | -36.4 | . | 8.4
CCCc1nnc(NC(=O)c2ccc(OC)cc2)s1 | . | . | . | -17.9 | . | 15.7
O=C(Cn1nc(-c2ccc(N3CCOCC3)c([N+](=O)[O-])c2)c2ccccc2c1=O)N1CCCCC1 | 56.8* | -35.1 | 25.4* | 42.0 | -14.1 | 3.1
CN(C)CCCCN1CCc2c(n(C)c3ccccc23)C1=O | . | . | . | -25.7 | . | 50.0*
CCn1c(SCC(=O)Nc2sc(C)c(C)c2C#N)nc2sc3c(c2c1=O)CCC3 | . | . | . | 69.3* | . | 14.7
CCOC(=O)c1c(N)sc(N)c1C(=O)OCC | 0.8 | 12.2 | 4.3 | 32.7 | -6.6 | 11.4
O=C(COc1ccc(S(=O)(=O)N2CCCC2)cc1)N1CCCCCC1 | . | . | . | -30.1 | . | 7.2
Cc1cc(NC(=O)c2ccc([N+](=O)[O-])o2)ccc1NC(=O)c1ccco1 | . | -9.6 | -3.0 | -93.0 | -3.6 | 63.7*
Cc1ccc2cc(CN(CCCO)Cc3nnnn3CCc3ccccc3)c(=O)[nH]c2c1C | . | . | . | -47.4 | . | 9.7
N=c1c2c(-c3ccccc3)c(-c3ccccc3)n(Cc3ccco3)c2ncn1CCCn1ccnc1 | 41.4* | -20.4 | 57.2* | -35.7 | -149.5 | 12.1
Cc1ccc(NC2CC(C)Nc3ccc(C)cc32)cc1 (centres undefined) | . | . | . | 43.6 | . | 12.6
COc1ccc(Br)cc1CN1CCCCCCC1 | 21.3* | -25.4 | 21.6* | 37.5 | -30.6 | 6.7
Cc1cccc2cc(C(c3nnnn3C3CCCCC3)N3CCc4ccccc43)c(=O)[nH]c12 (centres undefined) | . | . | . | 108.1* | . | 3.7
O=C(N/N=C/c1ccncc1)c1ccccc1OCc1ccc(Br)cc1 | 42.6* | -53.6 | 32.4* | 5.1 | -116.6 | 3.8
Cc1cccc(OCc2nc(C#N)c(N3CC(C)CC(C)C3)o2)c1 (centres undefined) | 17.6* | -26.0 | 55.6* | -9.9 | -36.9 | 8.4
Cc1nc(SCC(=O)Nc2ccccc2F)nc2c1CCCC2 | . | . | . | 78.6* | . | 8.1
